We go through three molecules from paper PMC10448495 (ACS Omega, 2023).

What all share (type): in vivo
One experiment deals with mice. In words: Carrageenan-induced paw edema model. The following applies: dose 10 mg/kg. Summed up: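 Thirty BALB-c mice randomised into five groups of six. Paw volume by digital plethysmometer at 0, 1, 2, 3, 4 and 5 h; percent inhibition from paw-volume increase, control versus treated. ANOVA/Dunnett's.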
For orientation: In the carrageenan paw model, swelling and tenderness develop within hours.

The test system of experiment [1] is mice (BALB-c). In words: Acetic acid-induced writhing assay. The following applies: 10 mg/kg i.p. The essentials:
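BALB-c mice of either sex (18–22 g), fasted 2 h, six per group. Writhes counted starting 5 min after acid; percent analgesic effect derived. Mean ± S.E.M., ANOVA with Dunnett's test versus negative control.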
A general note: Writhing tests count abdominal constrictions after an irritant is injected.

Experiment [2] has as its system mice (BALB-c). In words: Hot plate assay. The following applies: dose 10 mg/kg.

Structures are written as SMILES.

Consider `O=C(O)Cc1ccccc1Nc1c(Cl)cccc1Cl` [diclofenac–Na, diclofenac sodium], for which the paw volume in the experiment with mice (1 h) was 2.283 ± 0.201; in the experiment on mice (2 h) it was 2.142 ± 0.105; with mice (3 h), 2.004 ± 0.224; in the experiment with mice (4 h) it was 2.010 ± 0.185; in the experiment with mice (5 h), 2.019 ± 0.022.

For `COc1ccc2c(c1)c(CC(=O)O)c(C)n2C(=O)c1ccc(Cl)cc1` [indomethacin], the paw volume in the experiment on mice (1 h) was determined as 2.462 ± 0.032; in the experiment with mice (2 h), 2.207 ± 0.218; in the experiment with mice (3 h), 2.100 ± 0.122; in the experiment on mice (4 h), 2.128 ± 0.370; in the experiment on mice (5 h), 2.184 ± 0.632. Further, the “no. of writhing (20 min)” value in the experiment on mice (BALB-c) [1] is 17.04 ± 1.22.

Regarding `COc1cccc(C2(O)CCCCC2CN(C)C)c1` (stereo not shown) [tramal, tramadol], the “latency of nociceptive response” value turned out to be 10.32 ± 0.57 s in the experiment on mice (BALB-c) [2] (0 min); 26.22 ± 1.07 s with mice (BALB-c) [2] (30 min); 25.45 ± 2.52 s with mice (BALB-c) [2] (60 min); 20.37 ± 0.88 s in the experiment on mice (BALB-c) [2] (90 min); 20.07 ± 1.66 s with mice (BALB-c) [2] (120 min).
